≈ marks a conversion by molar mass, not a printed value.
Tests used:
Type in all cases: functional
[1] = test system: Candida albicans; test: Antimicrobial activity against Cdr1, Cdr2 and Mdr1 deficient Candida albicans DSY1050 dissociated biofilms at cell density of 10^8 cells/ml after 48 hrs by XTT assay; conditions: DSY1050, 48 h
Method in brief: (§1)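 Polystyrene-well biofilms (48 h, 37°C) washed, then broken up in 100 µl RPMI by scraping and aspiration. Cells used undiluted (about 2 x 10^8 cells/ml equivalent) or adjusted by A600 against a hemacytometer-calibrated yeast standard curve. Drug exposure at 37°C for 48 h (caspofungin 24 h), then XTT/menadione read at 490 nm.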

[2] = test system: Candida albicans; test: Antimicrobial activity against Candida albicans SC5314 dissociated biofilms at cell density of 10^3 cells/ml after 48 hrs by XTT assay; conditions: SC5314, 48 h; method in brief: as §1
[3] = test system: Candida albicans; test: Antimicrobial activity against fluconazole-resistant Candida albicans FH5 at planktonic cell density of 10^3 cells/ml after 48 hrs by XTT assay; conditions: FH5, 48 h
Method in brief: (§2)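 YNB-grown yeast (50 mM glucose, room temperature, shaken, to ~2 x 10^8 cells/ml) washed into MOPS-buffered RPMI 1640 with L-glutamine and set to the stated density. Exposed to twofold serial drug dilutions (1,024 to 0.0313 µg/ml) at 37°C, 48 h (caspofungin 24 h), with drug-free controls. Read-out: XTT (0.5 g/liter) plus 1 µM menadione, formazan at 490 nm.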

[4] = test system: Candida albicans; test: Antimicrobial activity against Candida albicans FH1 at planktonic cell density of 10^3 cells/ml after 48 hrs by XTT assay; conditions: FH1, 48 h; method in brief: as §2
[5] = test system: Candida albicans; test: Antimicrobial activity against Cdr1, Cdr2 and Mdr1 deficient Candida albicans DSY1050 at planktonic cell density of 10^3 cells/ml after 48 hrs by XTT assay; conditions: DSY1050, 48 h; method in brief: as §2
[6] = test system: Candida albicans; test: Antimicrobial activity against Candida albicans SC5314 at planktonic cell density of 10^8 cells/ml after 48 hrs by XTT assay; conditions: SC5314, 48 h; method in brief: as §2
[7] = test system: Candida albicans; test: Antimicrobial activity against Candida albicans GDH2346 at planktonic cell density of 10^3 cells/ml after 48 hrs by XTT assay; conditions: GDH2346, 48 h; method in brief: as §2
[8] = test system: Candida albicans; test: Antimicrobial activity against Candida albicans FH1 dissociated biofilms at cell density of 10^8 cells/ml after 48 hrs by XTT assay; conditions: FH1, 48 h; method in brief: as §1
[9] = test system: Candida albicans; test: Antimicrobial activity against Chk1 deficient Candida albicans CHK21 dissociated biofilms at cell density of 10^8 cells/ml after 48 hrs by XTT assay; conditions: CHK21, 48 h; method in brief: as §1
[10] = test system: Candida albicans; test: Antimicrobial activity against Candida albicans SC5314 biofilms after 24 hrs by XTT assay; conditions: SC5314, 24 h
Method in brief: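 Intact biofilms formed from 1 x 10^6 cells/ml in RPMI in polystyrene microtiter wells, 48 h at 37°C in a moist chamber, then washed once and covered with 100 µl RPMI. A twofold drug series was added in the same well for 24 h at 37°C. Metabolic activity was read by XTT (0.5 g/liter, 1 µM menadione, up to 2 h) at 490 nm.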

[11] = test system: Candida albicans; test: Antimicrobial activity against Candida albicans SC5314 intact biofilms after 48 hrs by XTT assay; conditions: SC5314, 48 h
Method in brief: (§3)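 Biofilm seeded at 1 x 10^6 cells/ml in RPMI in polystyrene microtiter wells and grown 48 h at 37°C in a moist chamber. Washed once and drug added to the same well (twofold dilutions, 1,024 to 0.0313 µg/ml) for 48 h at 37°C (caspofungin 24 h). Read-out: XTT/menadione reduction at 490 nm.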

[12] = test system: Candida albicans; test: Antimicrobial activity against fluconazole-resistant Candida albicans FH5 intact biofilms after 48 hrs by XTT assay; conditions: FH5, 48 h; method in brief: as §3
[13] = test system: Candida albicans; test: Antimicrobial activity against Candida albicans SC5314 at planktonic cell density of 10^3 cells/ml after 48 hrs by XTT assay; conditions: SC5314, 48 h; method in brief: as §2
[14] = test system: Candida albicans; test: Antimicrobial activity against Cdr1, Cdr2 and Mdr1 deficient Candida albicans DSY1050 dissociated biofilms at cell density of 10^3 cells/ml after 48 hrs by XTT assay; conditions: DSY1050, 48 h; method in brief: as §1
[15] = test system: Candida albicans; test: Antimicrobial activity against Candida albicans GDH2346 dissociated biofilms at cell density of 10^3 cells/ml after 48 hrs by XTT assay; conditions: GDH2346, 48 h; method in brief: as §1
[16] = test system: Candida albicans; test: Antimicrobial activity against Candida albicans GDH2346 at planktonic cell density of 10^8 cells/ml after 48 hrs by XTT assay; conditions: GDH2346, 48 h; method in brief: as §2
[17] = test system: Candida albicans; test: Antimicrobial activity against Chk1 deficient Candida albicans CHK21 intact biofilms after 48 hrs by XTT assay; conditions: CHK21, 48 h; method in brief: as §3
[18] = test system: Candida albicans; test: Antimicrobial activity against Candida albicans FH1 at planktonic cell density of 10^8 cells/ml after 48 hrs by XTT assay; conditions: FH1, 48 h; method in brief: as §2
[19] = test system: Candida albicans; test: Antimicrobial activity against Candida albicans SC5314 dissociated biofilms at cell density of 10^8 cells/ml after 48 hrs by XTT assay; conditions: SC5314, 48 h; method in brief: as §1
[20] = test system: Candida albicans; test: Antimicrobial activity against Chk1 deficient Candida albicans CHK21 at planktonic cell density of 10^8 cells/ml after 48 hrs by XTT assay; conditions: CHK21, 48 h; method in brief: as §2
[21] = test system: Candida albicans; test: Antimicrobial activity against Cdr1, Cdr2 and Mdr1 deficient Candida albicans DSY1050 at planktonic cell density of 10^8 cells/ml after 48 hrs by XTT assay; conditions: DSY1050, 48 h; method in brief: as §2
[22] = test system: Candida albicans; test: Antimicrobial activity against Chk1 deficient Candida albicans CHK21 dissociated biofilms at cell density of 10^3 cells/ml after 48 hrs by XTT assay; conditions: CHK21, 48 h; method in brief: as §1
[23] = test system: Candida albicans; test: Antimicrobial activity against fluconazole-resistant Candida albicans FH5 at planktonic cell density of 10^8 cells/ml after 48 hrs by XTT assay; conditions: FH5, 48 h; method in brief: as §2
[24] = test system: Candida albicans; test: Antimicrobial activity against Candida albicans assessed as cell viability at cell density of 2 x 10^4 cells/ml preincubated for 1 hr
[25] = test system: Candida albicans; test: Antimicrobial activity against fluconazole-resistant Candida albicans FH5 dissociated biofilms at cell density of 10^3 cells/ml after 48 hrs by XTT assay; conditions: FH5, 48 h; method in brief: as §1
[26] = test system: Candida albicans; test: Antimicrobial activity against Chk1 deficient Candida albicans CHK21 at planktonic cell density of 10^3 cells/ml after 48 hrs by XTT assay; conditions: CHK21, 48 h; method in brief: as §2
[27] = test system: Candida albicans; test: Antimicrobial activity against Candida albicans GDH2346 dissociated biofilms at cell density of 10^8 cells/ml after 48 hrs by XTT assay; conditions: GDH2346, 48 h; method in brief: as §1
[28] = test system: Candida albicans; test: Antimicrobial activity against fluconazole-resistant Candida albicans FH5 dissociated biofilms at cell density of 10^8 cells/ml after 48 hrs by XTT assay; conditions: FH5, 48 h; method in brief: as §1
[29] = test system: Candida albicans; test: Antimicrobial activity against Candida albicans GDH2346 intact biofilms after 48 hrs by XTT assay; conditions: GDH2346, 48 h; method in brief: as §3
[30] = test system: Candida albicans; test: Antimicrobial activity against Candida albicans FH1 intact biofilms after 48 hrs by XTT assay; conditions: FH1, 48 h; method in brief: as §3
[31] = test system: Candida albicans; test: Antimicrobial activity against Candida albicans SC5314 biofilms upto 12 hrs by XTT assay; conditions: SC5314, 12 h
Method in brief: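 SC5314 biofilm development followed over 72 h in polystyrene wells. At intervals the developing biofilm was exposed to fluconazole or amphotericin B, and metabolic activity was read by XTT/menadione reduction at 490 nm.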

[32] = test system: Candida albicans; test: Antimicrobial activity against Candida albicans FH1 dissociated biofilms at cell density of 10^3 cells/ml after 48 hrs by XTT assay; conditions: FH1, 48 h; method in brief: as §1
[33] = test system: Candida albicans; test: Antimicrobial activity against Cdr1, Cdr2 and Mdr1 deficient Candida albicans DSY1050 intact biofilms after 48 hrs by XTT assay; conditions: DSY1050, 48 h; method in brief: as §3

C[C@@H]1[C@H](O)[C@@H](C)/C=C/C=C/C=C/C=C/C=C/C=C/C=C/[C@H](O[C@@H]2O[C@H](C)[C@@H](O)[C@H](N)[C@@H]2O)C[C@@H]2O[C@](O)(C[C@@H](O)C[C@@H](O)[C@H](O)CC[C@@H](O)C[C@@H](O)CC(=O)O[C@H]1C)C[C@H](O)[C@H]2C(=O)O [AMPHOTERICIN B]
MIC80 [1]: > 32 µg/mL | MIC80 [2]: 0.5 µg/mL (≈ 0.541 µM) | MIC80 [3]: 0.25 µg/mL (≈ 0.271 µM) | MIC80 [4]: 0.125 µg/mL (≈ 0.135 µM) | MIC80 [5]: 0.25 µg/mL (≈ 0.271 µM) | MIC80 [6]: > 32 µg/mL | MIC80 [7]: 0.125 µg/mL (≈ 0.135 µM) | MIC80 [8]: > 32 µg/mL | MIC80 [9]: > 32 µg/mL | MIC80 [10]: > 8 µg/mL | MIC80 [11]: > 32 µg/mL | MIC80 [12]: > 32 µg/mL | MIC80 [13]: 0.125 µg/mL (≈ 0.135 µM) | MIC80 [14]: 0.25 µg/mL (≈ 0.271 µM) | MIC80 [15]: 0.5 µg/mL (≈ 0.541 µM) | MIC80 [16]: > 32 µg/mL | MIC80 [17]: > 32 µg/mL | MIC80 [18]: > 32 µg/mL | MIC80 [19]: > 32 µg/mL | MIC80 [20]: > 32 µg/mL | MIC80 [21]: > 32 µg/mL | MIC80 [22]: 0.25 µg/mL (≈ 0.271 µM) | MIC80 [23]: > 32 µg/mL | Activity [24]: 80% | MIC80 [25]: 0.25 µg/mL (≈ 0.271 µM) | MIC80 [26]: 0.125 µg/mL (≈ 0.135 µM) | MIC80 [27]: > 32 µg/mL | MIC80 [28]: > 32 µg/mL | MIC80 [29]: 32 µg/mL (≈ 34.6 µM) | MIC80 [30]: > 32 µg/mL | MIC80 [31]: 0.125 µg/mL (≈ 0.135 µM) | MIC80 [32]: 0.125 µg/mL (≈ 0.135 µM) | MIC80 [33]: > 32 µg/mL

From ChEMBL document CHEMBL1157378, “Role for cell density in antifungal drug resistance in Candida albicans biofilms” (2007)
